Here are results for five compounds from ChEMBL document CHEMBL4340514, “(2S)-N-2-methoxy-2-phenylethyl-6,7-benzomorphan compound (2S-LP2): Discovery of a biased mu/delta opioid receptor agonist” (Eur J Med Chem, 2019).

pEC50, pKi: −log10 of the molar value. The source made the active and inactive calls.

For series [1], the target named is T1, Mu-type opioid receptor (Homo sapiens, UniProt P35372). Kind of series: Potency index, ratio of test compounds pEC50 to DADLE pEC50 for agonist activity at Rluc-tagged MOR receptor (unknown origin) expressed in human […] cells co-expressing RGFP-fused to Gbeta1. The series is classed as cell-based.
T1 sequence (P35372 whole entry, the tested form may be a part): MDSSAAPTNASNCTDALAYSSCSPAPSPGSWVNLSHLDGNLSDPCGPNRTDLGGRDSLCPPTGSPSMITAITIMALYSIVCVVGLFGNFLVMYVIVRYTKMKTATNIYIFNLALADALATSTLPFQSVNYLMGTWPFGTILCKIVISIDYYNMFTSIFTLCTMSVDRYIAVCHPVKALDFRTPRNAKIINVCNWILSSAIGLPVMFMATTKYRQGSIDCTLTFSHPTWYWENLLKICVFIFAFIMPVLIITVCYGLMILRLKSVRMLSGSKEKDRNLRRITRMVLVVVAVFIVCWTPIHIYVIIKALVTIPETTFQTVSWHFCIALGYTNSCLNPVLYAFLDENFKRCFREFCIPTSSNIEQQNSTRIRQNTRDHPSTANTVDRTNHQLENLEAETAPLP
Series [2] addresses T1, Mu-type opioid receptor. The series is described as follows: Potency index, ratio of test compounds pEC50 to DADLE pEC50 for agonist activity at Rluc-tagged MOR receptor (unknown origin) expressed in human […] cells co-expressing RGFP-fused to beta-arrestin-2. The series is classed as cell-based.
In series [3] the target is T1, Mu-type opioid receptor. Kind of series: Potency index, ratio of test compounds EC50 to DADLE EC50 for agonist activity at Rluc-tagged MOR receptor (unknown origin) expressed in human […] cells co-expressing RGFP-fused to beta-arrestin-2. The class given is cell-based. A digest of the protocol:
(§1)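 Whole SH-SY5Y cells stably co-expressing MOR-RLuc and β-arrestin 2-RGFP, plated 24 h before at 100,000 cells/well, in PBS with 0.5 mM MgCl2 and 0.9 mM CaCl2. Coelenterazine 5 µM final, added 15 min before reading; ligands incubated 5 min at room temperature. Read-out is BRET ratio (510/460 nm).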

The target in series [4] is Kappa-type opioid receptor (Cavia porcellus, UniProt P41144). Kind of series: Displacement of [3H]-U69,593 from KOR in guinea pig brain membranes incubated for 30 mins by liquid scintillation counting. The series is classed as cell membranes. Summed up:
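Guinea pig brain membranes (0.5 mg/mL) incubated 30 min at 30 °C with 1 nM [3H]-(+)-U69,593. Filtered and counted by liquid scintillation. Ki from nonlinear regression of a logistic fit. Three experiments in duplicate.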
In general terms: In a radioligand displacement assay an active substance lowers the binding of a labelled ligand.

For series [5], the target named is Mu-type opioid receptor (Rattus norvegicus, UniProt P33535). The series is described as follows: Displacement of [3H]-DAMGO from MOR in rat brain membranes incubated for 45 mins by liquid scintillation counting. The series is classed as cell membranes. Summed up:
(§2)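 Rat brain membranes in 50 mM Tris-HCl pH 7.4, incubated 45 min at 35 °C. MOR: 0.4 mg/mL protein with 1 nM [3H]-DAMGO. DOR: 0.5 mg/mL protein with 2 nM [3H]-DPDPE. Filtered and counted by liquid scintillation. Ki from nonlinear regression of a logistic fit. Three experiments in duplicate.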

In series [6] the target is Delta-type opioid receptor (Rattus norvegicus, UniProt P33533). The series is described as follows: Displacement of [3H]DPDPE from DOR in rat brain membranes incubated for 45 mins by liquid scintillation counting. The series is classed as cell membranes. Summed up: as §2
Chain of Delta-type opioid receptor (Rattus norvegicus, UniProt P33533) (P33533 whole entry): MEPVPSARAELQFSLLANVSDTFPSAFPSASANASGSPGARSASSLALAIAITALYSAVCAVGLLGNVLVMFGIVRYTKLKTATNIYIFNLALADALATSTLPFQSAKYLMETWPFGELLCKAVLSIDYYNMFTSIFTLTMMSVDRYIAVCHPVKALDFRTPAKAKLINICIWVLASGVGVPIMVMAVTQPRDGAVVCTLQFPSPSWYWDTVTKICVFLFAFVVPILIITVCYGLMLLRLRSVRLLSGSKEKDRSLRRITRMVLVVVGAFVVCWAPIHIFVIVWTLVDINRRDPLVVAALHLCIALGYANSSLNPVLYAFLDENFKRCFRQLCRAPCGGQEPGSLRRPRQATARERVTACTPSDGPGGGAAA
Series [7] has as its system Mus musculus. The series is described as follows: Antinociceptive activity in ip dosed Swiss CB1 mouse after 30 to 180 mins by radiant heat tail-flick method. The class given is functional. A digest of the protocol:
(§3)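 Male Swiss CB1 mice (25-30 g), habituated the day before. Radiant heat tail-flick: infrared source aimed at the lower third of the tail at 25 ± 1 °C. Baseline 3-5 s, mean of three readings 5 min apart; 20 s cutoff. Compounds in saline with DMSO (5%), given i.p. Latencies read at 30-180 min. […] Groups of 6-8 mice.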
For orientation: In hot-plate and tail-flick tests a longer latency is read as antinociception.

Series [8] deals with T1, Mu-type opioid receptor.
In series [9] the target is T1, Mu-type opioid receptor. The source holds these as a separate data set.
In series [10] the target is T1, Mu-type opioid receptor. Kind of series: Potency index, ratio of test compounds intrinsic activity to DADLE intrinsic activity for agonist activity at Rluc-tagged MOR receptor (unknown origin) expressed in human […] cells co-expressing RGFP-fused to beta-arrestin-2. The series is classed as cell-based. A digest of the protocol:
as §1

For the next series, the species on record is Rattus norvegicus. The series is described as follows: Selectivity ratio of Ki for DOR in rat brain membranes to Ki for MOR in rat brain membranes. The class given is cell membranes. Summed up: as §2
Series [11] is described as follows: Toxicity in Swiss CB1 mouse assessed as sedation at 0.5 to 3.0 mg/kg, ip after 30 to 180 mins. The class given is organism-based. As to conditions: in vivo.
For series [12], the target named is T1, Mu-type opioid receptor. The series is described as follows: Potency index, ratio of test compounds intrinsic activity to DADLE intrinsic activity for agonist activity at Rluc-tagged MOR receptor (unknown origin) expressed in human […] cells co-expressing RGFP-fused to Gbeta1. The class given is cell-based. A digest of the protocol:
(§4)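 Enriched plasma membranes (3 µg protein) from SH-SY5Y cells stably co-expressing MOR-RLuc and Gβ1-RGFP, in DPBS. Membranes prepared by Dounce homogenisation in sucrose buffer and differential centrifugation. Coelenterazine 5 µM final; ligands in PBS-BSA 0.01% incubated 5 min at room temperature. Read-out is BRET ratio (510/460 nm). […] At least 5 experiments in duplicate.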

The target of series [13] is T1, Mu-type opioid receptor. The series is described as follows: Bias factor, change in deltalog(Tau/KA) for agonist activity at Rluc-tagged MOR receptor (unknown origin) expressed in human […] cells co-expressing RGFP-fused to Gbeta1 assessed as increase in MOR/G beta1 protein interaction incubated for 5 mins in presence of coelenterazine by BRET assay to deltalog(Tau/KA) for agonist activity at Rluc-tagged MOR receptor (unknown origin) expressed in human […] cells co-expressing RGFP-fused to MOR/beta-arrestin-2 assessed as increase in beta-arrestin-2 protein interaction incubated for 5 mins in presence of coelenterazine by BRET assay. The class given is cell-based.

The target in series [14] is T1, Mu-type opioid receptor. Kind of series: Potency index, ratio of test compounds EC50 to DADLE EC50 for agonist activity at Rluc-tagged MOR receptor (unknown origin) expressed in human […] cells co-expressing RGFP-fused to Gbeta1. The class given is cell-based. Summed up: as §4
Series [15] can be described thus: Toxicity in Swiss CB1 mouse assessed as locomotor activity at 0.5 to 3.0 mg/kg, ip after 30 to 180 mins. The class given is organism-based. As to conditions: in vivo.
Series [16] has as its target T2, Delta-type opioid receptor (Homo sapiens, UniProt P41143). The series is described as follows: Agonist activity at Rluc-tagged DOR receptor (unknown origin) expressed in human […] cells co-expressing RGFP-fused to beta-arrestin-2 assessed as increase in DOR/beta-arrestin-2 protein interaction incubated for 5 mins in presence of coelenterazine by BRET assay. The class given is cell-based. For orientation: In BRET a luciferase serves as donor, and the signal depends on an acceptor being close.

Series [17] can be described thus: Selectivity ratio of Ki for KOR in guinea pig brain membranes to Ki for MOR in rat brain membranes. The class given is cell membranes.
The target of series [18] is T2, Delta-type opioid receptor. The series is described as follows: Agonist activity at Rluc-tagged DOR receptor (unknown origin) expressed in human […] cells co-expressing RGFP-fused to Gbeta1 assessed as increase in DOR/G beta1 protein interaction incubated for 5 mins in presence of coelenterazine by BRET assay. The class given is cell-based.
The nature of series [19]: Toxicity in Swiss CB1 mouse assessed as locomotor activity at 0.5 to 5.0 mg/kg, ip after 30 to 180 mins. The series is classed as organism-based. As to conditions: in vivo.
Series [20] in a line: Toxicity in Swiss CB1 mouse assessed as sedation at 0.5 to 5.0 mg/kg, ip after 30 to 180 mins. The class given is organism-based. As to conditions: in vivo.
For series [21], the system named is Mus musculus. Kind of series: Antinociceptive activity in ip dosed Swiss CB1 mouse after 60 to 180 mins by radiant heat tail-flick method. The class given is functional, organism-based. Summed up: as §3
For the next series, the species on record is Homo sapiens. The series is described as follows: Selectivity ratio of agonist activity at Rluc-tagged MOR receptor (unknown origin) expressed in human SH-5YSY cells co-expressing RGFP-fused to Gbeta1 assessed as increase in MOR/G beta1 protein interaction incubated for 5 mins in presence of coelenterazine by BRET assay over Agonist activity at Rluc-tagged DOR receptor (unknown origin) expressed in human […] cells co-expressing RGFP-fused to Gbeta1 assessed as increase in DOR/G beta1 protein interaction incubated for 5 mins in presence of coelenterazine by BRET assay. The series is classed as cell-based.

T2 sequence (P41143 whole entry, the tested form may be a part): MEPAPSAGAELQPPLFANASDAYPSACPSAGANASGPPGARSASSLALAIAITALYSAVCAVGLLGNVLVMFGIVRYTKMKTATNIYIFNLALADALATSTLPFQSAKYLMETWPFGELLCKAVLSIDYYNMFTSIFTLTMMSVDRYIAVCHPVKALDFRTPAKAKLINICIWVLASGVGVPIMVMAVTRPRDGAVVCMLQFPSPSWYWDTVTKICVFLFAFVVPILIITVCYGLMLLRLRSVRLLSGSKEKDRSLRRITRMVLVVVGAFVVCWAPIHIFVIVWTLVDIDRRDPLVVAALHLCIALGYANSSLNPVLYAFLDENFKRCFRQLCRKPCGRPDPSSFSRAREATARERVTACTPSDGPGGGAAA
Chain of Mu-type opioid receptor (Rattus norvegicus, UniProt P33535) (P33535 whole entry): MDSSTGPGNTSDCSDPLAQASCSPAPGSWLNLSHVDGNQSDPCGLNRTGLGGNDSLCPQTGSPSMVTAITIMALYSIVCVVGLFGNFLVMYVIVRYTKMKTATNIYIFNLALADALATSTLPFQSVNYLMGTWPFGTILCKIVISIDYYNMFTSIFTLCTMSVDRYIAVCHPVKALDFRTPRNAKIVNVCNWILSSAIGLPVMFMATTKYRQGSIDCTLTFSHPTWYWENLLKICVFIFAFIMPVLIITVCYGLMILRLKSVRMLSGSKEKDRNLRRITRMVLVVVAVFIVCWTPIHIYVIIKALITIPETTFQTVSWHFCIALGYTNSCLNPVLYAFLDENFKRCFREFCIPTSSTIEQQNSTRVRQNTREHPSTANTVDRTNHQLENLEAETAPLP
Chain of Kappa-type opioid receptor (P41144 whole entry): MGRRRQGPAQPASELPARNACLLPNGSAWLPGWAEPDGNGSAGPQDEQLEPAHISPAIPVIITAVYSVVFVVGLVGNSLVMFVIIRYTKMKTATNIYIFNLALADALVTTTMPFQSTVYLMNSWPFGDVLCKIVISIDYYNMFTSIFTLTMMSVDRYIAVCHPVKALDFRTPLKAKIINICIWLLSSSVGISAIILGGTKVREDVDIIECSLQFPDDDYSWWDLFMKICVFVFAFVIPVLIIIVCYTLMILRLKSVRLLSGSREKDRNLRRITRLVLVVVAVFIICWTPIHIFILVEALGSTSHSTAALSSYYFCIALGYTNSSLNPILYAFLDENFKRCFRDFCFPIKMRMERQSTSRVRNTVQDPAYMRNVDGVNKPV

With `CO[C@H](CN1CC[C@@]2(C)c3cc(O)ccc3C[C@@H]1[C@@H]2C)c1ccccc1`, the Ratio stood at 30 on Mu-type opioid receptor [1]; 9 on Mu-type opioid receptor [2]; 0.11 at Mu-type opioid receptor [3]; 0.72 on Mu-type opioid receptor [10]; 0.93 on Mu-type opioid receptor [12]; 0.04 at Mu-type opioid receptor [14]. Moreover, the pKi – broadly, the Ki on a negative log10 scale, so that one unit is a factor of ten – in series [4] was 7.58; on Mu-type opioid receptor [5] it was 9.30; in [6] it was 8.59. Further, in the series with Mus musculus [7], the ED50 (as a rule, the dose that gives a 50% effect, or the effect in half of the subjects) amounted to 0.6 mg/kg. Moreover, the pEC50 – broadly, −log10 of the EC50, conventionally taken in molar units – at Mu-type opioid receptor [8] was 6.82; at Mu-type opioid receptor [9], 8.33; in series [16], 5.73; in series [18] it was 7.49. For the same compound, the values for the Ratio Ki (in the series listed under Rattus norvegicus; in series [17]) were 5.18 and 53, respectively. Also, the Activity result in [11] and in [15] was “Non-Toxic” each time. The fold change (FC) at Mu-type opioid receptor [13] was found to be 0.82.

As for `CO[C@@H](CN1CC[C@@]2(C)c3cc(O)ccc3C[C@@H]1[C@@H]2C)c1ccccc1`, the Activity result in series [19] and in series [20] was “Non-Toxic” in each case. The pKi in series [4] was 6.63; at Mu-type opioid receptor [5], 7.91; in series [6] it was 6.82. It took a dose of 1.8 mg/kg to reach the 50% effect level with Mus musculus [7] (ED50). The Ratio Ki was 12.3 in the series filed under Rattus norvegicus and 19.2 in series [17]. Moreover, the result in the series on Mus musculus [21] was Active.

Consider `COC(CN1CC[C@@]2(C)c3cc(O)ccc3C[C@@H]1[C@@H]2C)c1ccccc1` (some centres undefined), for which the Ratio at Mu-type opioid receptor [1] was 10; at Mu-type opioid receptor [2], 5; at Mu-type opioid receptor [3], 0.2; on Mu-type opioid receptor [10], 0.71; on Mu-type opioid receptor [12], 0.92; at Mu-type opioid receptor [14], 0.1. Further, the pEC50 on Mu-type opioid receptor [8] was 6.56; at Mu-type opioid receptor [9] it was 7.90; in [16], 5.65; in series [18], 7.02. Moreover, on Mu-type opioid receptor [13], the fold change (FC) was determined as 0.57.

In the case of `C[C@H]1[C@H]2Cc3ccc(O)cc3[C@]1(C)CCN2C[C@@H](O)c1ccccc1`, the pEC50 at Mu-type opioid receptor [9] was 8.18; in [18], 7.84. The figures for the Ratio on Mu-type opioid receptor [12], on Mu-type opioid receptor [14] and in the series filed under Homo sapiens were 0.87, 0.06 and 0.46, respectively.

In the case of `C[C@H]1[C@H]2Cc3ccc(O)cc3[C@]1(C)CCN2C[C@H](O)c1ccccc1`, the figures for the pEC50 (at Mu-type opioid receptor [9]; in series [18]) were 7.65 and 7.23, respectively. Further, the Ratio came out at 0.82 on Mu-type opioid receptor [12], 0.19 on Mu-type opioid receptor [14] and 0.4 in the series listed under Homo sapiens.
